For assay [1], the target named is Carbonic anhydrase 9 (Homo sapiens, UniProt Q16790). In words: Inhibition of human recombinant carbonic anhydrase 9 pre-incubated for 15 mins by stopped-flow CO2 hydration assay. Summed up: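 Recombinant human enzyme, produced in-house. CO2 1.7–17 mM. Initial rates taken over 10-100 s from at least six traces, with the uncatalysed rate subtracted. Inhibitor diluted in water from 0.1 mM stock down to 0.01 nM, preincubated with enzyme at room temperature. Three determinations.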

Assay [2] deals with Carbonic anhydrase 2 (Homo sapiens, UniProt P00918). In words: Inhibition of human recombinant carbonic anhydrase 2 pre-incubated for 15 mins by stopped-flow CO2 hydration assay.

In general, Ki refers to a measure of affinity in units of concentration, obtained from inhibition or displacement.

`COc1cccc(/C=C/C(=O)C[C@@H]2O[C@H](COC(C)=O)[C@@H](OC(C)=O)[C@H](OC(C)=O)[C@H]2OC(C)=O)c1`: in assay [1], the inhibitory constant (Ki) is 779 nM.

Turning to `COc1ccc(/C=C/C(=O)C[C@@H]2O[C@H](COC(C)=O)[C@@H](OC(C)=O)[C@H](OC(C)=O)[C@H]2OC(C)=O)cc1OC`, in assay [1], the inhibition constant Ki was 753 nM.

Consider `COc1cccc(/C=C/C(=O)C[C@@H]2O[C@H](COC(C)=O)[C@H](OC(C)=O)[C@H](OC(C)=O)[C@H]2OC(C)=O)c1`, for which the Ki in assay [1] was 93 nM.

For the compound `COc1ccc(/C=C/C(=O)C[C@@H]2O[C@H](COC(C)=O)[C@H](OC(C)=O)[C@H](OC(C)=O)[C@H]2OC(C)=O)cc1OC`, the Ki in assay [1] was 773 nM.

As to `COc1cccc(/C=C/C(=O)C[C@@H]2O[C@H](CO)[C@@H](O)[C@H](O)[C@H]2O)c1`, the figures for the Ki in assay [1] and in assay [2] were 615 nM and more than 50000 nM, respectively.

Consider `COc1ccc2cc(/C=C/C(=O)C[C@@H]3O[C@H](CO)[C@@H](O)[C@H](O)[C@H]3O)ccc2c1`, for which the Ki in assay [1] was 462 nM; in assay [2], more than 50000 nM.

Regarding `COc1cccc(/C=C/C(=O)C[C@@H]2O[C@H](CO)[C@H](O)[C@H](O)[C@H]2O)c1`, the values for the inhibitory constant (Ki) in assay [1] and in assay [2] were 3860 nM and more than 50000 nM, respectively.

Regarding `COc1ccc(/C=C/C(=O)C[C@@H]2O[C@H](CO)[C@H](O)[C@H](O)[C@H]2O)cc1OC`, the Ki in assay [1] stood at 936 nM.

As to `COc1ccc2cc(/C=C/C(=O)C[C@@H]3O[C@H](CO)[C@H](O)[C@H](O)[C@H]3O)ccc2c1`, the Ki in assay [1] was 485 nM; in assay [2], more than 50000 nM.

As to `COc1ccc(/C=C/C(=O)C[C@@H]2O[C@H](CO)[C@@H](O)[C@H](O)[C@H]2O)cc1OC`, the inhibitory constant (Ki) in assay [1] stood at 840 nM.

The values are drawn from ChEMBL document CHEMBL3352068 (Bioorg Med Chem, 2014).
